pEC50, pIC50: −log10 of the molar value.
Tests used:
[1] = target: Bromodomain-containing protein 3 (Homo sapiens, UniProt Q15059); test: Inhibition of human BRD3 bromodomain2 using H4KAc 5/8/12/16 peptide as substrate incubated overnight by HTRF assay
[2] = organism: Homo sapiens; test: Selectivity ratio of IC50 for GST-tagged human BRD3 bromodomain1 to IC50 for GST-tagged human BRD4 bromodomain1
[3] = organism: Homo sapiens; test: Selectivity ratio of IC50 for GST-tagged human BRD2 bromodomain1 to IC50 for GST-tagged human BRD4 bromodomain1
[4] = tested on: Jurkat; test: Downregulation of c-Myc in human Jurkat cells assessed as expression level at 10 uM after 24 hrs by Western blot analysis; type: functional
How it was run: (§1)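 Jurkat cells exposed to different compound concentrations in 0.5% DMSO for 24 h. c-Myc detected on blots loaded with 50 μg protein.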

[5] = tested on: Jurkat; test: Downregulation of c-Myc in human Jurkat cells assessed as expression level at 1 uM after 24 hrs by Western blot analysis; type: functional; how it was run: as §1
[6] = target: T1, ATPase family AAA domain-containing protein 2 (Homo sapiens, UniProt Q6PL18); test: Inhibition of GST-tagged human ATAD2 using H4KAc 5/8/12/16 peptide as substrate incubated overnight by HTRF assay
T1 sequence (Q6PL18 whole entry): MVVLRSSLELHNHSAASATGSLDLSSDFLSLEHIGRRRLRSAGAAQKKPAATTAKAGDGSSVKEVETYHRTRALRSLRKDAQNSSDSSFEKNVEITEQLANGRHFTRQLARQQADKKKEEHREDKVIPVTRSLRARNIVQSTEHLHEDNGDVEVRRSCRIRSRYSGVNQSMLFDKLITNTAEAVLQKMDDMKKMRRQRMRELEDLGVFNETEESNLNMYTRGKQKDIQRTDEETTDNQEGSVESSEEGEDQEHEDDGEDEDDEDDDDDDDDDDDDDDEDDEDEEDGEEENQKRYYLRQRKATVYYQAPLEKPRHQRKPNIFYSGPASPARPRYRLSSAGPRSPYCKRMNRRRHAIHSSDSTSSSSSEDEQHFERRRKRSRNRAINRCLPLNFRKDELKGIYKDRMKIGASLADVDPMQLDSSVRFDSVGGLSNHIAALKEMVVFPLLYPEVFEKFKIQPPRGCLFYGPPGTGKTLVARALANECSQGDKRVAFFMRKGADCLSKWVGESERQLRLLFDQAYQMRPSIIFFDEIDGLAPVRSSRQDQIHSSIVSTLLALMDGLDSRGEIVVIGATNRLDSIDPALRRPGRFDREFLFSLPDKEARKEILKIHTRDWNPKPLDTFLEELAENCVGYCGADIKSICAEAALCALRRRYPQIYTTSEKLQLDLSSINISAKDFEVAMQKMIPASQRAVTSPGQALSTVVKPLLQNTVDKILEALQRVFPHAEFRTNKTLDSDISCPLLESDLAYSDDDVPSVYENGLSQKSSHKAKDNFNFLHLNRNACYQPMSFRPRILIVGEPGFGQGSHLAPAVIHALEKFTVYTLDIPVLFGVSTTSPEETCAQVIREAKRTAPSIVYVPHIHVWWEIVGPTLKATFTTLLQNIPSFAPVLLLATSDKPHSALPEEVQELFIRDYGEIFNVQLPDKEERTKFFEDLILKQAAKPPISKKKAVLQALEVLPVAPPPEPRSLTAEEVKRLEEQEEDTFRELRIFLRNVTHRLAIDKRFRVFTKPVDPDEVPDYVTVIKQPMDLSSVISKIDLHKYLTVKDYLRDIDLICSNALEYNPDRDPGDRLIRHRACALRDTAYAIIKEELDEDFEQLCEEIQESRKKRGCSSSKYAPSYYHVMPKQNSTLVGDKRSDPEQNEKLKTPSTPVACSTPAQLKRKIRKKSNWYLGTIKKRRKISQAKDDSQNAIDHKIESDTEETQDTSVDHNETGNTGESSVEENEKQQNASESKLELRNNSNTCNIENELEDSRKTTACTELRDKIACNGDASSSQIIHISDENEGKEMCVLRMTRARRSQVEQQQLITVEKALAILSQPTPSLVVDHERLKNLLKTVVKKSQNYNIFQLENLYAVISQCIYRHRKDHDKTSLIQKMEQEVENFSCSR

[7] = tested on: Jurkat; test: Downregulation of c-Myc in human Jurkat cells assessed as expression level after 24 hrs by Western blot analysis; type: functional, cell-based; how it was run: as §1
[8] = target: Bromodomain testis-specific protein (Homo sapiens, UniProt Q58F21); test: Inhibition of GST-tagged human BRDT bromodomain1 using H4KAc 5/8/12/16 peptide as substrate incubated overnight by HTRF assay
[9] = tested on: Jurkat; test: Antiproliferative activity against human Jurkat cells after 72 hrs by Cell Titer-Glo luminescence assay; type: functional, cell-based
How it was run: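 Jurkat cell viability read across a range of compound concentrations after 72 h incubation at 37 °C. EC50 taken from the dose–response.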

[10] = tested on: Jurkat; test: Downregulation of c-Myc in human Jurkat cells assessed as expression level at 50 uM after 24 hrs by Western blot analysis; type: functional; how it was run: as §1
[11] = organism: Homo sapiens; test: Selectivity ratio of IC50 for GST-tagged human BRDT bromodomain1 to IC50 for GST-tagged human BRD4 bromodomain1
[12] = target: Bromodomain-containing protein 4 (Homo sapiens, UniProt O60885); test: Inhibition of GST-tagged human BRD4 bromodomain1 using H4KAc 5/8/12/16 peptide as substrate incubated overnight by HTRF assay

Chain of Bromodomain-containing protein 3 (Q15059 whole entry): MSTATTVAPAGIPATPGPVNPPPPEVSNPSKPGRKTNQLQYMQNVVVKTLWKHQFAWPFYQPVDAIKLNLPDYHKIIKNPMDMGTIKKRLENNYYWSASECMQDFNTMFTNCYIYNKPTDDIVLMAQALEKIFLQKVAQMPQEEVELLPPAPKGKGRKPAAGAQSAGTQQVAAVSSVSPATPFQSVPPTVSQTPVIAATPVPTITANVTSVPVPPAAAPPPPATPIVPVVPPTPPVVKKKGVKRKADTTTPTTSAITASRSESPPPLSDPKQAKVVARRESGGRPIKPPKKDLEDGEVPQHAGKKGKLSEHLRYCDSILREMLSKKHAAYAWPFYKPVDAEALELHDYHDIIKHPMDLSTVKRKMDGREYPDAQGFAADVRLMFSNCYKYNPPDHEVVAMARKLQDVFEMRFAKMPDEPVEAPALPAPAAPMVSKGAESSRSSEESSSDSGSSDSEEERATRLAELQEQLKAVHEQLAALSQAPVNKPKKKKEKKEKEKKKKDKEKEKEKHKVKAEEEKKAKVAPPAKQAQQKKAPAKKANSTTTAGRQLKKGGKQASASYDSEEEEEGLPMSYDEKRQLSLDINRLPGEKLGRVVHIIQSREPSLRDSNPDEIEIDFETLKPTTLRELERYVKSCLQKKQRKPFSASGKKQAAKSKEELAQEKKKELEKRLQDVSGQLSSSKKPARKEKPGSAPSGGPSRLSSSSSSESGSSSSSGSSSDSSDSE

## CCn1cnc2c1c(=O)[nH]c(=O)n2Cc1ccc(Cl)cc1
[1]
  pIC50: 5.74

## CCCCc1c(C)nc2nc(SCc3nc4c(c(=O)[nH]c(=O)n4CCCC)n3CC)nn2c1C
[2]
  Ratio IC50: > 10
[3]
  Ratio IC50: > 10
[4]
  Activity: 98%
[5]
  Activity: 62%
[6]
  pIC50: < 4.00
[7]
  Activity: Dose-dependent effect
[8]
  pIC50: < 4.00
[9]
  Activity: Dose-dependent effect
  pEC50: 4.57
[10]
  Activity: 3%
[11]
  Ratio IC50: > 10

## CCCCn1c(=O)[nH]c(=O)c2c1nc(CSc1n[nH]c(N)n1)n2CC
[12]
  pIC50: < 4.30

## CCn1c(CSc2n[nH]c(N)n2)nc2c1c(=O)[nH]c(=O)n2Cc1ccc(Cl)cc1
[8]
  pIC50: < 4.00
